The source made the active and inactive calls. The calls are words filed in the database; no cut-off is given here.
Columns and labels:
Cyanidioschyzon merolae [1] = assay: Binding affinity to Cyanidioschyzon merolae ABCB1 assessed as Km
In short: (§1)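 Purified wild-type CmABCB1 in β-DDM micelles; ATPase activity measured against rhodamine concentration with 5 mM ATP in 50 mM Tris–HCl (pH 7.5 at 37 °C), 150 mM NaCl, 0.05% (w/v) β-DDM, 37 °C, 30 min. Bell-shaped activity curve fitted to a modified Michaelis–Menten equation giving Km (stimulation) and Ki (substrate inhibition); means ± SD, n = 3.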

[2] = Inhibition of Cyanidioschyzon merolae ABCB1 ATPase activity assessed as inhibition constant by colorimetric analysis; in short: as §1
Saccharomyces cerevisiae [3] = assay: Antimicrobial activity against Saccharomyces cerevisiae expressing AD1-8u- cells assessed as growth inhibition upto 30 uM incubated for 15 to 17 hrs; assay type: functional, organism-based; conditions: time 15-17 hrs
In short: (§2)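 S. cerevisiae AD1-8u cells expressing wild-type CmABCB1, alongside mock-transfected AD1-8u cells, grown in YPD medium with a range of drug concentrations at 30 °C for 15–17 h; growth compared between strains; means ± SD, n = 3.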

Saccharomyces cerevisiae [4] = assay: Antimicrobial activity against Saccharomyces cerevisiae expressing AD1-8u- cells assessed as growth inhibition at 1 uM incubated for 15 to 17 hrs; assay type: functional, organism-based; conditions: time 15-17 hrs; in short: as §2
Cyanidioschyzon merolae [5] = assay: Potency index, ratio of test compound Km to Rhodamine 6G Km for binding affinity to Cyanidioschyzon merolae ABCB1 assessed as Km
Cyanidioschyzon merolae [6] = assay: Potency index, ratio of test compound Ki to Rhodamine 6G Ki for inhibition of Cyanidioschyzon merolae ABCB1 ATPase activity assessed as inhibition constant by colorimetric analysis
Cyanidioschyzon merolae [7] = assay: Substrate activity at Cyanidioschyzon merolae ABCB1 4WY/M391W mutant assessed as tryptophan quenching ratio by measuring inner chamber entry by fluorescence based analysis
In short: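 Purified CmABCB1 4WY/M391W mutant (four of six native Trp removed, Trp introduced at 391), 13 μg/mL in 20 mM Tris–HCl (pH 7.5 at 25 °C), 150 mM NaCl, 0.05% (w/v) β-DDM, titrated with compound (0–1.0 μM) at 25 °C; excitation 290 nm, quenching ratio of emission at 340 nm.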

SMILES: O=C(OCCc1ccccc1)c1ccccc1C1=c2cc3c(cc2Oc2cc4c(cc21)CCCN4)=NCCC3
- Km (Cyanidioschyzon merolae [1]): 1.4 µM
- Ki [2]: 8.1 µM

SMILES: CCCCOC(=O)c1ccccc1-c1c2cc(C)c(=[N+]3CCCC3)cc-2oc2cc(N3CCCC3)c(C)cc12
- Km (Cyanidioschyzon merolae [1]): 1.1 µM
- Ki [2]: 110 µM

SMILES: CCCCOC(=O)c1ccccc1-c1c2cc(C)/c(=N\CC)cc-2oc2cc(NCC)c(C)cc12
- Km (Cyanidioschyzon merolae [1]): 4.6 µM
- Ki [2]: 560 µM

SMILES: COc1cccc(COC(=O)c2ccccc2C2=c3cc4c(cc3Oc3cc5c(cc32)CCCN5)=NCCC4)c1
- Km (Cyanidioschyzon merolae [1]): 0.58 µM
- Ki [2]: 8.2 µM

SMILES: O=C(OCc1cccc(C(F)(F)F)c1)c1ccccc1C1=c2cc3c(cc2Oc2cc4c(cc21)CCCN4)=NCCC3
- Km (Cyanidioschyzon merolae [1]): 0.44 µM
- Ki [2]: 18 µM

SMILES: O=C(OCc1cccc([N+](=O)[O-])c1)c1ccccc1C1=c2cc3c(cc2Oc2cc4c(cc21)CCCN4)=NCCC3
- Km (Cyanidioschyzon merolae [1]): 0.55 µM
- Ki [2]: 12 µM

SMILES: CC/N=c1/cc2oc3cc(NCC)c(C)cc3c(-c3ccccc3C(=O)OCC)c-2cc1C
- Km (Cyanidioschyzon merolae [1]): 2.9 µM
- Ki [2]: 690 µM
- Activity (Saccharomyces cerevisiae [3]): inactive
- Activity (Saccharomyces cerevisiae [4]): Active

SMILES: O=C(OCc1cc(C(F)(F)F)cc(C(F)(F)F)c1)c1ccccc1C1=c2cc3c(cc2Oc2cc4c(cc21)CCCN4)=NCCC3
- Km (Cyanidioschyzon merolae [1]): 2.3 µM
- Ki [2]: 6.3 µM

SMILES: CCCCOC(=O)c1ccccc1C1=c2cc3c4c(c2Oc2c1cc1c5c2CCCN5CCC1)CCC[N+]=4CCC3
- Km (Cyanidioschyzon merolae [1]): 1.5 µM
- Ki [2]: 43 µM

SMILES: CCCC/N=c1/cc2oc3cc(NCCCC)c(C)cc3c(-c3ccccc3C(=O)OCCCC)c-2cc1C
- Km (Cyanidioschyzon merolae [1]): 3.2 µM
- Ki [2]: 160 µM

SMILES: Cc1cccc(COC(=O)c2ccccc2C2=c3cc4c(cc3Oc3cc5c(cc32)CCCN5)=NCCC4)c1
- Km (Cyanidioschyzon merolae [1]): 0.56 µM
- Ki [2]: 8.4 µM

SMILES: CCCCOC(=O)c1ccccc1C1=c2cc3c(cc2Oc2cc4c(cc21)CCCN4)=NCCC3
- Km (Cyanidioschyzon merolae [1]): 1.7 µM
- Ki [2]: 14 µM

SMILES: COc1cc(COC(=O)c2ccccc2C2=c3cc4c(cc3Oc3cc5c(cc32)CCCN5)=NCCC4)cc(OC)c1
- Km (Cyanidioschyzon merolae [1]): 0.31 µM
- Ki [2]: 31 µM

SMILES: O=C(OCc1ccccc1C(F)(F)F)c1ccccc1C1=c2cc3c(cc2Oc2cc4c(cc21)CCCN4)=NCCC3
- Km (Cyanidioschyzon merolae [1]): 3.9 µM
- Ki [2]: 1.2 µM

SMILES: CN(C)c1cccc(COC(=O)c2ccccc2C2=c3cc4c(cc3Oc3cc5c(cc32)CCCN5)=NCCC4)c1
- Km (Cyanidioschyzon merolae [1]): 0.52 µM
- Ki [2]: 10 µM

SMILES: COc1ccc(COC(=O)c2ccccc2C2=c3cc4c(cc3Oc3cc5c(cc32)CCCN5)=NCCC4)cc1
- Km (Cyanidioschyzon merolae [1]): 0.73 µM
- Ki [2]: 9.1 µM

SMILES: O=C(OCc1ccc2ccccc2c1)c1ccccc1C1=c2cc3c(cc2Oc2cc4c(cc21)CCCN4)=NCCC3
- Km (Cyanidioschyzon merolae [1]): 0.77 µM
- Ki [2]: 9.6 µM

SMILES: COc1ccccc1COC(=O)c1ccccc1C1=c2cc3c(cc2Oc2cc4c(cc21)CCCN4)=NCCC3
- Km (Cyanidioschyzon merolae [1]): 0.5 µM
- Ki [2]: 8.2 µM

SMILES: COc1cccc(OC)c1COC(=O)c1ccccc1C1=c2cc3c(cc2Oc2cc4c(cc21)CCCN4)=NCCC3
- Km (Cyanidioschyzon merolae [1]): 0.55 µM
- Ki [2]: 5.8 µM
- Ratio (Cyanidioschyzon merolae [5]): 5
- Ratio Ki (Cyanidioschyzon merolae [6]): 120
- Activity (Cyanidioschyzon merolae [7]): 30%

SMILES: O=C(OCc1ccccc1)c1ccccc1C1=c2cc3c(cc2Oc2cc4c(cc21)CCCN4)=NCCC3
- Km (Cyanidioschyzon merolae [1]): 0.81 µM
- Ki [2]: 8.9 µM

From ChEMBL document CHEMBL5357076, “Structure-ATPase Activity Relationship of Rhodamine Derivatives as Potent Inhibitors of P-Glycoprotein CmABCB1” (ACS Med Chem Lett, 2024)
